Laboratory results published in ChEMBL document CHEMBL4808224, “Rational Design of Original Fused-Cycle Selective Inhibitors of Tryptophan 2,3-Dioxygenase” (J Med Chem, 2021).
Activity calls are given as the source filed them. The rule behind the calls is not given here.

Columns and labels:
[1] = Metabolic stability in liver microsomes (unknown origin) assessed as half life at 10 uM by UPLC analysis; assay type: ADME, Microsome
[2] = molecular target: Indoleamine 2,3-dioxygenase 1 (Homo sapiens) (UniProt P14902); assay: Inhibition of human IDO1 assessed as reduction in kynurenine production at 100 uM using tryptophan as substrate by cellular assay
Indoleamine 2,3-dioxygenase 1 (Homo sapiens), sequence (P14902 whole entry, looked up): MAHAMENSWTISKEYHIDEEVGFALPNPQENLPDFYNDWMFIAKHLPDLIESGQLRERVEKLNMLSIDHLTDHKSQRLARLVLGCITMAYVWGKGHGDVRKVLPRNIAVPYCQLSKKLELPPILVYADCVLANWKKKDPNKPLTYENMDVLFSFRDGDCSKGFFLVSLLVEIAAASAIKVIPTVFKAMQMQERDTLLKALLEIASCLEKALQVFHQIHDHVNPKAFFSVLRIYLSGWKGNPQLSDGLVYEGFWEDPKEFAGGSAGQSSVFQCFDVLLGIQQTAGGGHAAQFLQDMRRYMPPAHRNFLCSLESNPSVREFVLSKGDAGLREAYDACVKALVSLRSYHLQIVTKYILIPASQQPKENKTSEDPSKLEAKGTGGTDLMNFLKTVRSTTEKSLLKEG

[3] = molecular target: Indoleamine 2,3-dioxygenase 1 (Homo sapiens) (UniProt P14902); assay: Inhibition of human IDO1 assessed as reduction in kynurenine production at 100 uM using tryptophan as substrate by enzymatic assay
[4] = Cytotoxicity against mouse P815B cells incubated for 2 to 4 hrs by MTS assay; assay type: cell-based, P815; conditions: time 2-4 hrs, read-out: LD50 (the source's name)
Procedure, shortened: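 1 × 10⁵ cells per well in DMEM; MTS with PMS, diluted in PBS, added to the wells; incubated 2–4 h at 37 °C; absorbance read at 490 nm.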

[5] = Cysteamine reactivity assessed as aromatic signals at 1 mM measured after 30 mins by 1H NMR spectroscopy; assay type: physicochemical; conditions: 0.5 h, 1000 µM
[6] = Cysteamine reactivity assessed as aromatic signals at 1 mM measured after 30 mins by LC-MS/MS analysis; assay type: physicochemical; conditions: 0.5 h, 1000 µM
[7] = Toxicity in mouse P815 cells assessed as cell cycle distribution at > 100 uM measured after 6 to 12 hrs by propidium iodide DNA staining based flow cytometry; conditions: time 6-12 hrs
[8] = molecular target: Tryptophan 2,3-dioxygenase (Homo sapiens, UniProt P48775); assay: Inhibition of human TDO2 expressed in HEK293E cells assessed as reduction in N-formylkynurenine formation using tryptophan as substrate measured after 24 hrs by HPLCC based UV spectrometry; assay type: cell-based, HEK2936E
Tryptophan 2,3-dioxygenase, sequence (P48775 whole entry): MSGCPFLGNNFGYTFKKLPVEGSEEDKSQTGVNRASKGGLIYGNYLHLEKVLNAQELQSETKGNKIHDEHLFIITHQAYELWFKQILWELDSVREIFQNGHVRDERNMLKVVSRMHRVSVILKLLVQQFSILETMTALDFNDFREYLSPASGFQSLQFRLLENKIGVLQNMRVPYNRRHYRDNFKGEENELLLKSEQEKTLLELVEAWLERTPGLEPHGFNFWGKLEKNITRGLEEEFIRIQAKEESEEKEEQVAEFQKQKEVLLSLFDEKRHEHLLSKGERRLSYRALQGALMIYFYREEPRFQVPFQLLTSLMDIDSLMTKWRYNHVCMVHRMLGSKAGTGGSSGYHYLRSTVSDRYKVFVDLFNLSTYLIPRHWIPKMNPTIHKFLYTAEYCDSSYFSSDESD

`FC(F)(F)Cn1nnc2ccc(-c3c[nH]c4ccccc34)cc21` gave a half-life at 10 µM [1] of 45 min.
For `Fc1ccc2c(/C=C/c3nnn[nH]3)c[nH]c2c1`, the inhibition [2] was “inactive”, the inhibition [3] was “inactive” and the half-life at 10 µM [1] was over 1440 min. The CC50 [4] was over 100 µM, the Drug metabolism [5] was “Metabolite_Detected” and the Drug metabolism [6] was “Metabolite_Detected”.
In the case of `c1ccc2c(-c3ccc4n[nH]nc4c3)c[nH]c2c1`, the Activity [7] is reported as “Non-Toxic”, the CC50 [4] is reported as over 100 µM and the Drug metabolism [5] is reported as “Metabolite_Notdetected”. The Drug metabolism [6] was “Metabolite_Notdetected”.
Work on `O=S(=O)(c1ccc(-c2c[nH]c3cc(F)ccc23)cn1)N1CCNCC1` yielded an IC50 [8] of 3.2 µM.
`O=C1NCC2C=CC(c3c[nH]c4ccccc34)=CC2N1` (stereo not given) gave a CC50 [4] of over 30 µM.
With `c1ccc2c(-c3ccc4cnccc4c3)c[nH]c2c1` the CC50 [4] was over 30 µM.
`c1ccc2c(-c3ccc4cncnc4c3)c[nH]c2c1` gave a CC50 [4] of over 100 µM.
Work on `c1ccc2c(-c3ccc4ncncc4c3)c[nH]c2c1` yielded a CC50 [4] of over 100 µM.
For `Fc1ccc2c(/C=C/c3cccnc3)c[nH]c2c1`, the inhibition [2] was “inactive”, the inhibition [3] was “inactive” and the CC50 [4] was over 80 µM.
Compound `c1ccc2c(-c3ccc4ccncc4c3)c[nH]c2c1` has a CC50 [4] of over 20 µM.
